# Screening data as filed in PubChem BioAssay.
# NPY-Y2 PAM-ag: human NPY-Y2 potentiation or agonism, primary screen; P49146; cells expressing NPY-Y2, potentiator/agonist read-out; hit rate 0.45% among 220,000; activation, % at 3.6 µM; AID 1359; in the data active = activation above about 27%;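 note: cells stimulated with NPY near EC25 plus isoproterenol at EC100; 0% = vehicle plus submaximal agonist and 100% = vehicle plus saturating agonist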
# Target sequence (P49146 whole entry, looked up): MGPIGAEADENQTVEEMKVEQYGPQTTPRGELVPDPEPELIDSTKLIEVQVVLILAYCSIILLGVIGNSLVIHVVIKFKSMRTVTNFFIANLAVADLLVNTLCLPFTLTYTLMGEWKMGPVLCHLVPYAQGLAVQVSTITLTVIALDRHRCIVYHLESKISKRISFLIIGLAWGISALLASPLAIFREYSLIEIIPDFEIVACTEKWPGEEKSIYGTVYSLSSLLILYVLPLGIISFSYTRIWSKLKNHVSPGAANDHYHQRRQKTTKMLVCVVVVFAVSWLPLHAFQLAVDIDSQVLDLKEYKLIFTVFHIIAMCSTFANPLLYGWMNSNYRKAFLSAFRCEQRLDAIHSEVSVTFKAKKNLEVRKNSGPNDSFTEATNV
# NPY-Y1 PAM-ag: potentiators or agonists of human neuropeptide Y receptor Y1; P25929; NPY-Y1 expressing cells, potentiator/agonist activation; activation, % at 3.6 µM; hit rate 0.37% among 220,000; in the data active = activation above about 33%, passing the limit was not always enough;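 note: cells stimulated with NPY at EC10 then isoproterenol at EC100; 0% = low agonist plus stimulus and 100% = saturating agonist plus stimulus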
# NPY-Y2 antag: antagonists of human neuropeptide Y receptor Y2; AID 793; inhibition, % at 2.7 µM; NPY-Y2 expressing cells, antagonist mode; hit rate 0.99% among 140,000; P49146;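 note: 0% = vehicle with agonist challenge and 100% = reference antagonist with challenge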
# NPY-Y1 antag: NPY-Y1 (human) receptor antagonism; hit rate 1% among 200,000; HEK293-CNG Y1 cells, membrane potential fluorescence; NPY at EC95, then isoproterenol; AID 1040; inhibition, % at 3.6 µM;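 active = inhibition above the campaign mean inhibition of all tested compounds plus 3 SD, cut at about 20% in these data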;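 note: 0% = DMSO wells given NPY plus isoproterenol and 100% = isoproterenol alone without NPY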
#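 Benchmarks – high control isoproterenol alone, low control NPY with isoproterenol · Material – HEK293 Y1/CNG channel cell line · Times – dye 3 h, compound 60 min room temperature, stimulation 45 min · Probe or stimulus – NPY (25 nM), isoproterenol (1 µM), Ro 20-1724 (25 µM) · Evaluation – % inhibition of NPY effect · Signal – fluorescence, membrane potential probe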
# NPY1 antag conf: human NPY-Y1 antagonism, confirmation; shares compounds with NPY-Y1 antag; HEK293-CNG NPY-Y1, membrane potential fluorescence, cAMP; NPY challenge against isoproterenol-raised cAMP; inhibition, % at 3.6 µM; hit rate 21% among 1,200; in the data active = inhibition above about 20%;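 note: 0% = vehicle with agonist plus stimulus and 100% = stimulus alone without agonist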
# NPY2 antag ctr: antagonizes human NPY-Y2, counter-screen to NPY-Y1 antagonists. shares compounds with NPY-Y1 antag. HEK293 NPY-Y2 CNG membrane potential fluorescence, antagonism; cells given NPY, then isoproterenol. inhibition, % at 3.6 µM. hit rate 28% among 1,200. AID 1255;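 note: 0% = DMSO with agonist challenge and 100% = reference antagonist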
# * marks the source's active call; other numbers are inactive results; nt = no result shown. This is a sample that favours compounds with a hit; in the whole collection about 1.8% have one here. Cut-off read from the data, not from the text of the source, unless noted: active = inhibition above about 17%; inactive = the rest.
SMILES,NPY-Y2 PAM-ag,NPY-Y1 PAM-ag,NPY-Y2 antag,NPY-Y1 antag,NPY1 antag conf,NPY2 antag ctr
COc1ccc(O[C@H]2C=C[C@@H](c3ccccc3)O[C@@H]2COC(=O)CC/C(C)=N/OC[C@@H](O)COCc2ccco2)cc1,-3,-21,12,7,nt,nt
O=C(Cn1cnc2ccccc21)NCc1ccccc1,-3,-7,2,3,nt,nt
O=C(c1c(Cl)nc2sccn12)N1CCN(c2cccc(Cl)c2)CC1,-12,16,6,3,nt,nt
Cc1ccc(C2(c3noc(CN(C)Cc4cccnc4)n3)CCCC2)cc1,-7,-5,nt,0,nt,nt
Cc1cc(NC(=O)c2c(F)cccc2F)n(-c2nc3ccccc3[nH]2)n1,-6,-17,8,-1,nt,nt
CCc1n[nH]c(=S)n1/N=C/c1c(C)nn(-c2ccccc2)c1Cl,-13,-13,nt,45*,32*,53*
CC(C)(C)n1nnnc1C(c1cccnc1)N1CCN(c2ccccc2)CC1 (stereo not given),-1,29,9,2,nt,nt
CCOc1ncccc1C(=O)OCC(=O)Nc1ccc2c(c1)OCO2,-3,4,nt,8,nt,nt
CC(=O)N1CCN(c2ccccc2NC(=O)COc2cc(C)ccc2C(C)C)CC1,-1,-28,13,22*,10,9
FC(F)(F)COc1nc(OCC(F)(F)F)nc(N2CCN(c3ccccc3)CC2)n1,-10,-13,9,28*,9,8
CCc1ccc(OCCOCC(O)CNC(C)(C)C)cc1 (stereo not given),11,6,4,0,nt,nt
O=C(NC1CCCC1)C(c1ccncc1)N(Cc1ccccc1)C(=O)Cc1cccs1 (stereo not given),3,-7,8,21*,4,6
CCOC(=O)Cc1csc(NC(=O)Cn2c(=O)oc3ccccc32)n1,-4,-2,nt,nt,nt,nt
CCC(=O)N1CCN(c2ccccc2NC(=O)COc2cccc(C)c2)CC1,-3,-56,12,20*,11,12
CCOC(=O)C1(CC2CCCCO2)CCN(Cc2c(C)cc(C)cc2-n2cccn2)CC1 (stereo not given),-10,-15,nt,24*,9,8
O=C(CN1C(=O)C2CC=CCC2C1=O)Nc1nnc(SCc2ccc(Cl)cc2)s1 (stereo not given),-14,-25,15,24*,9,10
O=C(Nc1ccc(F)cc1F)c1sccc1SCc1cccc(C(F)(F)F)c1,-22,-32,7,48*,23*,17*
Cc1ccc(-c2cc(C(F)(F)F)n3ncc(C(=O)O)c3n2)cc1,-10,-2,2,21*,2,3
CCc1ccc(NC(=O)C(C)n2nc(C)c([N+](=O)[O-])c2C)cc1 (stereo not given),-27,8,nt,-2,nt,nt
COc1cc2c(cc1OC)C(c1cccs1)N(C(=S)NC(C)C)CC2 (stereo not given),-12,-12,nt,30*,10,5
Cc1c(NC(=O)/C(C#N)=C/c2ccc(-c3cccc(Cl)c3)o2)c(=O)n(-c2ccccc2)n1C,2,13,15,26*,11,6
O=C1C=C(NCc2ccc(Cl)c(Cl)c2)C2(CCCCC2)O1,-6,3,15,42*,10,7
O=C(Nc1c2c(nn1-c1ccc(F)cc1)CS(=O)(=O)C2)C12CC3CC(CC(C3)C1)C2,12,-21,6,33*,7,9
CCCCn1c2c(c(=N)c3c1CCC3)CCC2,15,10,4,4,nt,nt
COc1ccc([N+](=O)[O-])cc1NC(=O)CCCOc1ccccc1,12,-4,13,3,nt,nt
SMILES,NPY-Y2 PAM-ag,NPY-Y1 PAM-ag,NPY-Y2 antag,NPY-Y1 antag,NPY1 antag conf,NPY2 antag ctr
COC(=O)c1cc(-c2ccc(OC)cc2)on1,-18,-56,nt,13,nt,nt
O=C(COC(=O)CCC(=O)c1cccs1)Nc1cc(S(=O)(=O)N2CCOCC2)ccc1Cl,-9,-1,1,-3,nt,nt
CC(=O)c1cn(S(=O)(=O)c2ccccc2)c2ccccc12,-9,3,4,0,nt,nt
C/C(N)=C(/C#N)C(=O)CSc1nc2ccccc2[nH]1,-10,-20,3,-2,nt,nt
CCNC(=O)CC1C(=O)N(c2ccccc2)C(=O)N1Cc1ccc(OC)cc1 (stereo not given),2,-2,2,-2,nt,nt
COC(=O)c1c(NC(=O)C2COc3ccccc3O2)sc2c1CCN(Cc1ccccc1)C2 (stereo not given),-28,-17,15,22*,31*,24*
COc1cc(OC)c(NC(=O)c2ccccc2F)cc1Cl,-3,-8,nt,9,nt,nt
CCCn1nnc(NC(=O)c2cccc(Cl)c2)n1,-9,10,2,51*,1,1
Cc1c2c(nc3c(C(=O)NC4CCCCC4C)cnn13)CCCC2 (stereo not given),-12,-22,8,20*,13,22*
CCN(CC(O)COCc1ccc(Cl)cc1)C1CCCCC1 (stereo not given),-5,-1,nt,6,nt,nt
Cc1ccccc1CC1(CO)CCCN(C(=O)c2ccccc2N(C)C)C1 (stereo not given),-7,13,nt,28*,5,6
O=C(OCc1cn(-c2ccc(Cl)cc2)nn1)c1ccccc1,-14,-27,8,21*,10,12
CCCC(c1nnnn1Cc1ccco1)N1CCN(C2CCCC2)CC1 (stereo not given),-11,-15,14,22*,9,7
CCc1ccc(NC(=O)CSc2nc3ccccc3c(=O)n2CCCN2CCC(C)CC2)cc1,-15,-38,nt,38*,47*,51*
COc1ccc(C2N(c3ccc(Cl)cc3)N=C(C(C)=O)N(C)N2C(C)=O)cc1 (stereo not given),11,16,nt,29*,20*,9
Cn1ncc(Cl)c1C(=O)N1CCN(C(=O)c2ccco2)CC1,4,16,nt,-2,nt,nt
O=C1OCCC1Sc1nc2ccccc2s1 (stereo not given),-12,-28,8,16,nt,nt
CCN(CC)CCSc1nc2ccccc2c(=S)n1-c1ccccc1,-30,-50,nt,57*,20*,24*
COc1ccc(CN(C)CC(=O)NC(=O)NCc2ccccc2)c(OC)c1,-2,-6,5,1,nt,nt
O=C(CCCOc1ccccc1)N1CCN(c2ccccc2)CC1,-20,-16,12,8,nt,nt
O=C(COC(=O)c1ccc(NS(=O)(=O)c2cccs2)cc1O)NCc1ccccc1,-9,3,nt,1,nt,nt
O=C(c1cnn2c(C(F)(F)F)cc(-c3ccco3)nc12)N1CCc2ccccc2C1,-18,-49,11,21*,10,7
CS(=O)(=O)N(CCc1ccccc1)CC(=O)N1CCN(Cc2ccc3c(c2)OCO3)CC1,10,-14,2,-3,nt,nt
COc1ccc(CCC(=O)Nc2ccc(C)c([N+](=O)[O-])c2)cc1,-2,-8,4,6,nt,nt
